{"data": "Published values gathered from unrelated publications", "note": "Compare with care: the assays were run in different laboratories."}
{"SMILES": "Fc1ccc(Oc2ccc(Nc3ccc4ncc(OCC5CCNCC5)nc4c3)cc2)cc1", "test system": "SCID mouse, plasma", "setting": "intraperitoneal, 50 mg/kg, 24 h", "concentration": "1700 nM"}
{"SMILES": "NCc1cc2c(cc1F)C(=O)N(C1CCC(=O)NC1=O)C2 (centres unmarked)", "test system": "male CD-1 mouse, plasma", "setting": "intravenous, 1 mg/kg, 4 h", "concentration": "2.8 ng/mL"}
{"SMILES": "O=C1CCC(N2Cc3cc(C4CCN(Cc5ccccc5)CC4)ccc3C2=O)C(=O)N1 (centres unmarked)", "test system": "male CD-1 mouse, plasma", "setting": "oral, 3 mg/kg, 1 h", "concentration": "235 ng/mL"}
{"SMILES": "CC1(C)NC(=O)N(c2ccc(F)c(Br)c2)C1=O", "test system": "male Swiss mouse, plasma", "setting": "oral, 100 mg/kg, 48 h", "concentration": "1110 ng/mL"}
{"SMILES": "CN(C)C(=O)c1cc2cnc(Nc3ccc(-c4ccc5c(=O)cc(N6CCOCC6)oc5c4)cc3)nc2n1C1CCCC1", "test system": "BALB/c mouse, brain", "setting": "oral, 20 mg/kg, 24 h, single dose", "concentration": "5.3 ng/g"}
{"SMILES": "O=C1CCC(N2Cc3cc(CO)c(F)cc3C2=O)C(=O)N1 (centres unmarked)", "test system": "male CD-1 mouse, plasma", "setting": "intravenous, 1 mg/kg, 2 h", "concentration": "8.1 ng/mL"}
{"SMILES": "CC(C)c1cc(C(=O)NCCN)c2cnn(C(C)C)c2n1", "test system": "female BALB/c mouse, plasma", "setting": "intraperitoneal, 50 mg/kg, 15 min", "concentration": "2010 ng/mL"}
{"SMILES": "Cc1nc2ccc(OCc3ccc(C(F)(F)F)cc3)cc2[nH]1", "test system": "male BALB/c mouse, brain", "setting": "oral, 10 mg/kg, 4 h", "concentration": "2000 ng/g"}
{"SMILES": "CCOC(=O)c1c(NC(=O)CNC(C)C)sc2c1CCCCC2", "test system": "male mouse, brain", "setting": "intraperitoneal, 100 mg/kg, 30 min", "concentration": "15800 ng/g"}
{"SMILES": "CC(C)n1ncc2c(C(=O)NCC3(C)CNC3)cc(C3CC3)nc21", "test system": "female BALB/c mouse, plasma", "setting": "intraperitoneal, 50 mg/kg, 8 h", "concentration": "240 ng/mL"}
{"SMILES": "Cc1ccc2c(c1)C(=O)[C@]1(O)CCN(c3ccc4nc(C)ccc4c3)C1=N2", "test system": "mouse, plasma", "setting": "subcutaneous, 10 mg/kg, 30 min", "concentration": "2500 nM"}
{"SMILES": "OCc1nc2ccc(NCc3ccc(C(F)(F)F)cc3)cc2[nH]1", "test system": "male BALB/c mouse, brain", "setting": "oral, 10 mg/kg, 6 h", "concentration": "227 ng/g"}
{"SMILES": "CC1(C)NC(=O)N(c2ccc(F)c(S(C)(=O)=O)c2)C1=O", "test system": "male Swiss mouse, plasma", "setting": "oral, 100 mg/kg, 1 h", "concentration": "31900 ng/mL"}
{"SMILES": "CC(C)(C)S(=O)(=O)c1cc2c(Nc3ccc4scnc4c3)ncnc2cc1OCCOP(=O)(O)O", "test system": "BALB/c mouse, plasma", "setting": "oral, 10 mg/kg, 2 h", "concentration": "145 ng/mL"}
